Assay results taken from publication PMC11665275 (Organic & Biomolecular Chemistry, 2024).
Square brackets hold non-standard residues; d marks the D form. Ends that are not written are not given here. Orn = NCCC[C@H](N)C(=O)O; Dab = NCC[C@H](N)C(=O)O; Dap = NC[C@H](N)C(=O)O

Assay: Circular dichroism
Format: physicochemical
Conditions: CD, PBS pH 7.4 (aqueous), 200 μM peptide, 25 °C, from MRE at 222 nm
Procedure, shortened: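 Spectra taken at 25 °C in PBS (137 mM NaCl, 2.7 mM KCl, 10 mM Na2HPO4, 1.8 mM KH2PO4, pH 7.4) with 200 μM peptide in a 0.1 cm quartz cuvette. Scanned 195–260 nm at 5 nm min−1, 0.50 nm bandwidth, 16 s integration. A single scan was solvent-corrected and converted to MRE. Helicity was calculated using the number of residues in the potential helical region and an empirical end-effect correction.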

| Substance | % Helicity in PBS (value in parentheses) |
| --- | --- |
| AMRL[Dab]KFF[Dab]DFILQRKK [5_2–9_2] | 0.9% |
| AMRL[Orn]KFF[Dap]DFILQRKK [5_3–9_1] | 0.1% |
